Source: PubChem BioAssay
Active and inactive are the calls of the source. Cut-off read from the data, not from the text of the source, unless noted: active = inhibition above about 30%; inactive = the rest.

Tests used:
[1] = Her2 expression decrease, cell viability multiplex – SKBR3 breast tumor cells, AlphaScreen, ATP viability, primary screen (AID 461;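 active = Her2 level under about 52% in both replicate screens, with viability over 70% of control, limit read from the data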;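 for Her2 level: lower value means less Her2 protein in the cells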;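 for viability: percent of carrier control wells set as 100% viability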); conditions: SKBR3 Her2 protein level, 18-24 h, measured here: SKBR3 viability, ATP luminescence, at 10 µM
[2] = molecular target: Receptor tyrosine-protein kinase erbB-2 (Homo sapiens) (UniProt P04626); assay: as above; conditions: 18-24 h, at 10 µM, stronger effect = lower value
Receptor tyrosine-protein kinase erbB-2 (Homo sapiens), sequence (P04626 whole entry, looked up): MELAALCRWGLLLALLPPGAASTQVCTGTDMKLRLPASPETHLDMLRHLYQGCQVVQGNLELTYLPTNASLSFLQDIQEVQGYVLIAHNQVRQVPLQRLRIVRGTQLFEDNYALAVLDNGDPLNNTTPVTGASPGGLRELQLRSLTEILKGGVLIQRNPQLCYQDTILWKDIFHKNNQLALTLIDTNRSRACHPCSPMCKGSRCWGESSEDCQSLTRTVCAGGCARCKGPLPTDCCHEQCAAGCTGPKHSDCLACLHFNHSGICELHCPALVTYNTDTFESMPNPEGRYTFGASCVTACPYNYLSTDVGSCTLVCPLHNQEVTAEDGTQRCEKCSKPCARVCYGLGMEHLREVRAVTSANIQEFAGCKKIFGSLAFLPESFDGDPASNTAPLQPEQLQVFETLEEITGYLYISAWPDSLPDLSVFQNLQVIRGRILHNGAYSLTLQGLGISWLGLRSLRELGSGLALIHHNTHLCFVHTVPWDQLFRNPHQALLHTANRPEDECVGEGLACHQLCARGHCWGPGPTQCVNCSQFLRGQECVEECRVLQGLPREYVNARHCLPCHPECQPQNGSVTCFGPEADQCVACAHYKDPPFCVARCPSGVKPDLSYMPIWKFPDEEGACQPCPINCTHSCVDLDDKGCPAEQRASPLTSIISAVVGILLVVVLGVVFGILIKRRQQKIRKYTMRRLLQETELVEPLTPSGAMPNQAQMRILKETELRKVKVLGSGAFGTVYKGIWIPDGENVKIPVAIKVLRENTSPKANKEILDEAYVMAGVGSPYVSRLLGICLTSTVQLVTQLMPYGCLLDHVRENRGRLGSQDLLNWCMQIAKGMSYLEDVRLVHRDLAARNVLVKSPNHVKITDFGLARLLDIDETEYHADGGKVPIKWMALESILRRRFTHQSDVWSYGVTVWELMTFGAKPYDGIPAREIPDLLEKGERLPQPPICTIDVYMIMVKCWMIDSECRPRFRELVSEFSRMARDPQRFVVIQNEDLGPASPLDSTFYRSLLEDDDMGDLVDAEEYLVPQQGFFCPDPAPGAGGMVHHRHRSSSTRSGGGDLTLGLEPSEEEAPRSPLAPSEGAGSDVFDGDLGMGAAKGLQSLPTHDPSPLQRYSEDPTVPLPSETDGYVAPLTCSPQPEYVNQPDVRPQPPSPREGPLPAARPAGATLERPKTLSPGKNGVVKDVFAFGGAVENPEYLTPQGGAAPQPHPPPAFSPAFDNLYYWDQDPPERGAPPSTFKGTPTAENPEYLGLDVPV

[3] = reduced viability of SK-BR-3 breast cancer cells – cell-based, 24 h, human, pilot screen (AID 572;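 active = viability at or below 10% of carrier control in both of two separate runs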;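 note: compound exposure lasted between 18 and 24 h rather than exactly 24 h; 100% = carrier-treated control wells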); conditions: SK-BR-3 viability, CellTiter-Glo luminescence, at 10 µM, stronger effect = lower value
[4] = HUVEC growth inhibition – cell-based, human, primary screen (AID 575;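 active = viability at or below 30% in both replicate assays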;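 note: 100% = median of untreated cell wells with 0.1% DMSO on each plate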); conditions: HUVEC proliferation, CellTiter-Glo luminescence, 72 h; at 10 µM; stronger effect = lower value
Procedure, shortened: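 Test system: primary human umbilical vein endothelial cells; medium: endothelial basal medium with 2% FBS plus growth supplements; dosing: 10 µM compound only; times: 72 h treatment at 37 °C; signal: CTG luminescence; read-out: % viability relative to median vehicle-well signal on each plate; control set: vehicle and MePR control wells; plate: 384-well, collagen-coated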

[5] = H69AR cell proliferation blockers – human, duplicate replicates, primary screen (AID 580;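 active = viability at or under a set limit in both replicates, limit being median viability minus 3 SD, cut at about 48% in these data, passing the limit was not always enough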;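 note: 100% = mean luminescence of untreated wells and 0% = no signal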); conditions: H69AR lung tumor cells viability, ATP luminescence, 72 h; at 10 µM; stronger effect = lower value
[6] = MRP1 drug-resistance reversers in H69AR cells – cell-based, doxorubicin co-treatment, pilot screen (AID 601;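 active = viability loss from added drug above about 55%, and viability with drug at most 40%, in both replicates, limit read from the data, passing the limit was not always enough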); conditions: CellTiter-Glo, 72 h, at 10 µM; for differential viability (reversal): stronger effect = higher value
[7] = yeast transport mutant growth inhibition pilot in 384-well plates, post-Golgi transport modulator project (AID 636; in the data active = inhibition above about 31%); conditions: absorbance 615 nm, about 18 h, stronger effect = higher value
[8] = growth suppression of yeast trafficking mutant, preliminary HTS, modulators of trafficking downstream of Golgi apparatus project, 1536-format plate, OD 615 nm (AID 637); conditions: yeast transport mutant growth, absorbance 615 nm, 18 h; stronger effect = higher value
[9] = H69AR cells + 2 uM doxorubicin, measured here: viability with 2 uM doxorubicin, stronger effect = lower value
[10] = H69AR cells, compound alone cytotoxicity

Nc1nc(CSCc2ccccc2)nc(N2CCOCC2)n1
viability [1]: 99.5%
Her2 level [2]: 93.5% (inactive)
viability [3]: 99.5% (inactive)
viability [4]: 109% (inactive)
viability [5]: 95% (inactive)
differential viability (reversal) ([6]; H69AR cells + 2 uM doxorubicin): 5.8% (inactive)
viability [6, 9]: 89.2%
viability [6, 10]: 95%
inhibition [7]: -5.27% (inactive)
inhibition [8]: -8.67% (inactive)

CC(=O)Nc1ccc(S(=O)(=O)Nc2nc3ccccc3nc2N2CCCC2)cc1
viability [1]: 99.5%
Her2 level [2]: 98% (inactive)
viability [3]: 99.5% (inactive)
viability [4]: 93.7% (inactive)
viability [5]: 92.3% (inactive)
differential viability (reversal) ([6]; H69AR cells + 2 uM doxorubicin): -8.08% (inactive)
viability [6, 9]: 100%
viability [6, 10]: 92.3%
inhibition [7]: -7.87% (inactive)
inhibition [8]: 3.61% (inactive)

COc1ccc(-n2nnnc2-c2cccc(OC)c2)cc1
viability [1]: 102%
Her2 level [2]: 87.5% (inactive)
viability [3]: 102% (inactive)
viability [4]: 45.3% (inactive)
viability [5]: 34.5% (active)
differential viability (reversal) ([6]; H69AR cells + 2 uM doxorubicin): -26.5% (inactive)
viability [6, 9]: 61.1%
viability [6, 10]: 34.5%
inhibition [7]: -5.95% (inactive)
inhibition [8]: -1% (inactive)

OC(COc1ccc2ccccc2c1)CN1CCOCC1 (stereo not given)
viability [1]: 98.5%
Her2 level [2]: 87% (inactive)
viability [3]: 98.5% (inactive)
viability [4]: 82.6% (inactive)
viability [5]: 81.5% (inactive)
differential viability (reversal) ([6]; H69AR cells + 2 uM doxorubicin): -2.29% (inactive)
viability [6, 9]: 83.8%
viability [6, 10]: 81.5%
inhibition [7]: 1.56% (inactive)
inhibition [8]: 0.66% (inactive)

CC(=O)c1cccc(-n2nnnc2SCC(=O)N2CCCC2)c1
viability [1]: 93.5%
Her2 level [2]: 88% (inactive)
viability [3]: 93.5% (inactive)
viability [4]: 83.1% (inactive)
viability [5]: 87.9% (inactive)
differential viability (reversal) ([6]; H69AR cells + 2 uM doxorubicin): -2.82% (inactive)
viability [6, 9]: 90.7%
viability [6, 10]: 87.9%
inhibition [7]: -3.55% (inactive)
inhibition [8]: -7.5% (inactive)

Cc1cc(C)n(C(=O)CNC(=O)C2COc3ccccc3O2)n1 (stereo not given)
viability [1]: 122%
Her2 level [2]: 97.5% (inactive)
viability [3]: 122% (inactive)
viability [4]: 87.2% (inactive)
viability [5]: 97.1% (inactive)
differential viability (reversal) ([6]; H69AR cells + 2 uM doxorubicin): 3.57% (inactive)
viability [6, 9]: 93.5%
viability [6, 10]: 97.1%
inhibition [7]: -4.74% (inactive)
inhibition [8]: -1.59% (inactive)

O=C(Cn1nnc(-c2cccs2)n1)OC1CCCCC1
viability [1]: 94.5%
Her2 level [2]: 104% (inactive)
viability [3]: 94.5% (inactive)
viability [4]: 81.7% (inactive)
viability [5]: 110% (inactive)
differential viability (reversal) ([6]; H69AR cells + 2 uM doxorubicin): 16.9% (inactive)
viability [6, 9]: 93.3%
viability [6, 10]: 110%
inhibition [7]: -4.93% (inactive)
inhibition [8]: -3.39% (inactive)

c1ccc(SCc2nc3ccccc3[nH]2)nc1
viability [1]: 99.5%
Her2 level [2]: 107% (inactive)
viability [3]: 99.5% (inactive)
viability [4]: 103% (inactive)
viability [5]: 90.6% (inactive)
differential viability (reversal) ([6]; H69AR cells + 2 uM doxorubicin): -6.88% (inactive)
viability [6, 9]: 97.5%
viability [6, 10]: 90.6%
inhibition [7]: -5.87% (inactive)
inhibition [8]: 22.3% (inactive)

COCCCNC(=O)C(Cc1ccccc1)NS(=O)(=O)c1ccc2c(c1)c(=O)n(C)c(=O)n2C (stereo not given)
viability [1]: 101%
Her2 level [2]: 95.5% (inactive)
viability [3]: 101% (inactive)
viability [4]: 96.8% (inactive)
viability [5]: 89.2% (inactive)
differential viability (reversal) ([6]; H69AR cells + 2 uM doxorubicin): 3.26% (inactive)
viability [6, 9]: 85.9%
viability [6, 10]: 89.2%
inhibition [7]: -2.63% (inactive)
inhibition [8]: -3.97% (inactive)

CCCCc1c(O)nc(SCCN(C)C)n(-c2ccccc2)c1=O
viability [1]: 93.5%
Her2 level [2]: 110% (inactive)
viability [3]: 93.5% (inactive)
viability [4]: 99.5% (inactive)
viability [5]: 102% (inactive)
differential viability (reversal) ([6]; H69AR cells + 2 uM doxorubicin): 2.55% (inactive)
viability [6, 9]: 99%
viability [6, 10]: 102%
inhibition [7]: -1.18% (inactive)
inhibition [8]: 2.62% (inactive)

COc1ccc2cc(C#N)c(SCC(=O)N3CCCC3)nc2c1
viability [1]: 97%
Her2 level [2]: 81% (inactive)
viability [3]: 97% (inactive)
viability [4]: 90.4% (inactive)
viability [5]: 70.2% (inactive)
differential viability (reversal) ([6]; H69AR cells + 2 uM doxorubicin): -5.28% (inactive)
viability [6, 9]: 75.5%
viability [6, 10]: 70.2%
inhibition [7]: 0.95% (inactive)
inhibition [8]: -5.08% (inactive)

CCOC(=O)N1CCN(C(=O)CCc2ccc(S(=O)(=O)NCCc3ccccc3)cc2)CC1
viability [1]: 89.5%
Her2 level [2]: 102% (inactive)
viability [3]: 89.5% (inactive)
viability [4]: 87.2% (inactive)
viability [5]: 101% (inactive)
differential viability (reversal) ([6]; H69AR cells + 2 uM doxorubicin): 17.6% (inactive)
viability [6, 9]: 83.1%
viability [6, 10]: 101%
inhibition [7]: -0.13% (inactive)
inhibition [8]: -4% (inactive)

c1ccc(-n2nnnc2OCCOc2nnnn2-c2ccccc2)cc1
viability [1]: 92%
Her2 level [2]: 106% (inactive)
viability [3]: 92% (inactive)
viability [4]: 82.2% (inactive)
viability [5]: 80.4% (inactive)
differential viability (reversal) ([6]; H69AR cells + 2 uM doxorubicin): -6.12% (inactive)
viability [6, 9]: 86.5%
viability [6, 10]: 80.4%
inhibition [7]: -2.24% (inactive)
inhibition [8]: 9.18% (inactive)

CCOCCCNS(=O)(=O)c1ccc2c(c1)oc(=O)n2CC(=O)OCC
viability [1]: 107%
Her2 level [2]: 98.5% (inactive)
viability [3]: 107% (inactive)
viability [4]: 104% (inactive)
viability [5]: 94.3% (inactive)
differential viability (reversal) ([6]; H69AR cells + 2 uM doxorubicin): -8.29% (inactive)
viability [6, 9]: 103%
viability [6, 10]: 94.3%
inhibition [7]: -4.74% (inactive)
inhibition [8]: -1.27% (inactive)

O=C(CCCN1C(=O)c2ccccc2C1=O)Oc1ccc(F)cc1
viability [1]: 98%
Her2 level [2]: 98% (inactive)
viability [3]: 98% (inactive)
viability [4]: 98.2% (inactive)
viability [5]: 94.8% (inactive)
differential viability (reversal) ([6]; H69AR cells + 2 uM doxorubicin): 9.54% (inactive)
viability [6, 9]: 85.2%
viability [6, 10]: 94.8%
inhibition [7]: -5.47% (inactive)
inhibition [8]: 1.29% (inactive)
